Screening data deposited in PubChem BioAssay by several laboratories.
Neddylation inh: inhibitors of human cullin neddylation; inhibition, % at 25 µM; 0.58% of 360,000 active; TR-FRET cullin neddylation, biochemical; AID 651699; in the data active = inhibition above about 36%
Target sequence (P61081 whole entry, looked up): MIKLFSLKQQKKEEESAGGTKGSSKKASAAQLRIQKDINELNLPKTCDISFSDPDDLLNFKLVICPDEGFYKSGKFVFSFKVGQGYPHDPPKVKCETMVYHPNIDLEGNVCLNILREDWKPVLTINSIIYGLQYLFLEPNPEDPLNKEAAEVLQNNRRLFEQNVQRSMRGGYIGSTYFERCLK
Target sequence (Q13564 whole entry, looked up): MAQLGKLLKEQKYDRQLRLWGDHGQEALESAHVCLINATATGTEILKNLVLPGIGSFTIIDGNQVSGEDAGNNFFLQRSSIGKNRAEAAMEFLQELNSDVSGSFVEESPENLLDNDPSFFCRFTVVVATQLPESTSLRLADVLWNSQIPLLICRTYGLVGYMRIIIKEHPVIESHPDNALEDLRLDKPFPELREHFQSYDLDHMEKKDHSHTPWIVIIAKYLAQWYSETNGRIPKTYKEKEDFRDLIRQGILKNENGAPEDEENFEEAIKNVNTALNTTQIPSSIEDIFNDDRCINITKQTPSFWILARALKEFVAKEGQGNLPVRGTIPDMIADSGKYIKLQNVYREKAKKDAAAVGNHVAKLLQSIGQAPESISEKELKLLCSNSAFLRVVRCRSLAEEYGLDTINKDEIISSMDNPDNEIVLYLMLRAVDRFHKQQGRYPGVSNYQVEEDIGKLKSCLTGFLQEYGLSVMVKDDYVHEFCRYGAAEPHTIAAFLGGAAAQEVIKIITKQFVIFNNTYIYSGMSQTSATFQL
HKDC1 inhibitor: inhibitors of human hexokinase HKDC1; 0.16% of 340,000 active; recombinant HKDC1, G6PDH/diaphorase resazurin coupled fluorescence; inhibition, % at 20 µM; Q2TB90;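 active = inhibition above about 35% when tested at 20 µM, limit read from the data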
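Test system: recombinant HKDC1 (HK5) hexokinase enzyme, produced in-house / Doses: 20 µM test compound, 1% DMSO / Timing: 90 min, room temperature / Detection: G6PDH/diaphorase-coupled fluorescence, 1 mM NADP, 100 µM resazurin, 525/613 nm / Control set: DMSO wells with and without enzyme mix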
PfG6PD inh: PfG6PD (Plasmodium falciparum) enzyme inhibition; AID 504690; PfGluPho enzyme, NADPH resazurin-diaphorase fluorescence; 0.78% of 350,000 active; inhibition, % at 20 µM;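 active = inhibition reaching at least a set limit at 20 µM in the primary screen, cut at about 59% in these data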
M18AAP inhibitor: blocks P. falciparum M18 aspartyl aminopeptidase | recombinant PfM18AAP, H-Glu-NHMec fluorogenic cleavage | inhibition, % at 7.35 µM | 1.2% of 290,000 active | AID 1822;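 active = inhibition above the campaign mean inhibition over all tested compounds plus 3 SD, cut at about 28% in these data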
PfGluPho conf: PfG6PD inhibition, single-dose confirmed; shares compounds with PfG6PD inh; recombinant PfGluPho, NADPH-diaphorase-resazurin fluorescence; inhibition, % at 20 µM; 34% of 2,400 active; AID 504753;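 active = inhibition of at least 50% at 20 µM in any single replicate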
Diaphorase 10uM: diaphorase inhibition or oxidation at 10 uM NADPH | shares compounds with PfG6PD inh | diaphorase-coupled resazurin reduction, fluorescence, NADPH 10 uM | inhibition, % at 20 µM | 39% of 820 active | AID 504862;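 active = average inhibition reaching 50% or more with the compound at 20 µM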;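 also: resorufin red fluorescence formed as diaphorase reduces resazurin using NADPH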
Diaphorase 30uM: inhibits diaphorase or oxidizes, flagging false PfG6PD hits | 29% of 820 active | Diaphorase/resazurin coupled assay, resorufin fluorescence, 30 uM NADPH | shares compounds with PfG6PD inh | inhibition, % at 20 µM;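 active = inhibition averaging 50% or more, tested at 20 µM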
Large screens that a line does not name were inactive (follow-up assays come after a bar, where shown). Hits are enriched below; roughly 2.2% of the tested compounds scored in any of these assays.

Cc1noc(NS(=O)(=O)c2ccc(NC(=O)c3cc4ccccc4o3)cc2)c1C	none (no result: M18AAP inhibitor)
CC(NC(=O)/C(C#N)=C/c1ccc([N+](=O)[O-])o1)c1ccccc1 (stereo not given)	PfG6PD inh 92 | PfGluPho conf 69 | Diaphorase 10uM 64 | Diaphorase 30uM 66
O=C(O)c1cc(-c2ccc(-c3ccc(F)cc3)o2)nc2ccccc12	PfG6PD inh 93 | PfGluPho conf inactive
CCOC(=O)c1c(-c2cccc3ccccc23)csc1NC(=O)C1C2CCC(O2)C1C(=O)O (stereo not given)	none
COc1ccccc1NS(=O)(=O)c1cc(NC(=O)c2ccc(Cl)nc2)ccc1N1CCCC1	PfG6PD inh 72 (no result: M18AAP inhibitor) | PfGluPho conf 50 | Diaphorase 10uM inactive | Diaphorase 30uM inactive
COc1ccc(-n2c(-c3ccco3)n[nH]c2=S)cc1	none
C=C(C)COc1ccc(-c2ncnc(C(F)(F)F)c2-c2ccc(OC)cc2)c(O)c1	PfG6PD inh 70 | PfGluPho conf inactive
COc1ccc(NC(=O)c2ccc(OC(F)F)cc2)cc1Cl	PfG6PD inh 84.5 | PfGluPho conf inactive
CCCC1Cc2c(sc(N)c2C#N)CO1 (stereo not given)	none
COc1ccccc1/C=N/NC(=O)c1c(-c2ccccc2)noc1C	PfG6PD inh 87 | PfGluPho conf 66 | Diaphorase 10uM 84 | Diaphorase 30uM 64
COCc1cc(C)n(CC(=O)Nc2ccc(N3CCOCC3)cc2)c(=O)c1C#N	none (no result: M18AAP inhibitor)
CCN(CCNC(=O)C1CCC(=O)N1Cc1ccc(C)cc1)c1ccccc1 (stereo not given)	none
Cc1ccc(S(=O)(=O)N(C)C)cc1NC(=O)CSc1nc2ncc(Cl)cc2[nH]1	PfG6PD inh 66 (no result: M18AAP inhibitor) | PfGluPho conf 52 | Diaphorase 10uM inactive | Diaphorase 30uM inactive
Cc1ccc(C)c(S(=O)(=O)N2CCN(C(=O)Cn3[nH]c(=O)c4ccccc4c3=O)CC2)c1	none (no result: M18AAP inhibitor)
CN(C)c1ccc(C(=S)NCc2ccco2)cc1	PfG6PD inh 63 | PfGluPho conf inactive
O=C(c1cc(-c2ccc(Cl)cc2)n(-c2cc(Cl)ccc2Cl)n1)N1CCOCC1	PfG6PD inh 77.9 | PfGluPho conf inactive
Cc1[nH]c2ccccc2c1/C=N/Nc1ccccn1	none (no result: Neddylation inh, HKDC1 inhibitor, PfG6PD inh)
O=C1C=CC(=O)N1CCCCCCCCCCN1C(=O)C=CC1=O	PfG6PD inh 84 (no result: M18AAP inhibitor) | PfGluPho conf 55 | Diaphorase 10uM inactive | Diaphorase 30uM inactive
Cc1cc(C)nc(SCC(=O)N/N=C/c2cccc([N+](=O)[O-])c2)n1	PfG6PD inh 93 | PfGluPho conf inactive
CC1=CC(=Nc2c(C)n(C)n(-c3ccccc3)c2=O)C=C(C)C1=O	PfG6PD inh 72 | PfGluPho conf 57 | Diaphorase 10uM 64 | Diaphorase 30uM 69
Cn1c(SCC(=O)NC(=O)NCc2ccccc2)nnc1C(F)(F)F	none (no result: M18AAP inhibitor)
COc1cccc(OC)c1C(=O)NNC(=O)c1cccnc1	none
CC[C@@H]1C(c2ccc(F)cc2)=NN(c2ccccc2)[C@H]1C(=O)N1CCOC1=O	none (no result: M18AAP inhibitor)
COc1cc2cc(CCCO)oc(=O)c2cc1OC	none (no result: M18AAP inhibitor)
Cc1cc(OCCn2nc(C(=O)O)c3ccccc3c2=O)ccc1C(C)C	PfG6PD inh 79 | PfGluPho conf inactive
C/C(=N\Nc1nc(C)cc(-c2ccccc2)n1)c1ccc(F)cc1	none
CCOc1ccc(NC(=S)Nc2ccc3nsnc3c2)cc1	PfG6PD inh 64 | PfGluPho conf inactive
COC(=O)c1c(NS(=O)(=O)c2ccccc2)csc1C	PfG6PD inh 91 | PfGluPho conf 78 | Diaphorase 10uM 72 | Diaphorase 30uM 56
CCOc1cccc(-c2c(C(=O)N/N=C/c3ccc(C)s3)nnn2-c2nonc2N)c1	PfG6PD inh 66.7 | PfGluPho conf inactive
O=S1(=O)c2ccc(Br)cc2N2CCC[C@@H]2CN1Cc1ccc(Cl)cc1	PfG6PD inh 63 (no result: M18AAP inhibitor) | PfGluPho conf inactive
O=C(NCc1ccncc1)C(=O)N/N=C/c1ccccc1OCc1ccccc1	none
CCCCCn1c2nc3ccccc3nc2c2c(=O)n(CC(C)C)cnc21	none
COc1ccc(C(=O)Nn2cnc3ccccc3c2=O)c(OC)c1	none
CCc1sc(C(=O)Nc2ccc(NC(C)=O)cc2)cc1C	none
